Screens (PubChem)
MrgX1 antagonist – antagonists of human MrgX1 receptor; Q96LB2; MRGX1-HEK293 calcium flux, Fluo-4, BAM8-22 antagonism; hits give low values; B-score at 10 µM; hit rate 1.3% among 310,000; AID 588676;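 active means calcium-response B-score plate-corrected more than 3 library SD below zero, starting fluorescence within 5 deviations, no agonist response on first addition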;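 further: peak minus trough fluorescence over baseline after final BAM8-22 challenge near maximal dose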
Target sequence (Q96LB2 whole entry, looked up): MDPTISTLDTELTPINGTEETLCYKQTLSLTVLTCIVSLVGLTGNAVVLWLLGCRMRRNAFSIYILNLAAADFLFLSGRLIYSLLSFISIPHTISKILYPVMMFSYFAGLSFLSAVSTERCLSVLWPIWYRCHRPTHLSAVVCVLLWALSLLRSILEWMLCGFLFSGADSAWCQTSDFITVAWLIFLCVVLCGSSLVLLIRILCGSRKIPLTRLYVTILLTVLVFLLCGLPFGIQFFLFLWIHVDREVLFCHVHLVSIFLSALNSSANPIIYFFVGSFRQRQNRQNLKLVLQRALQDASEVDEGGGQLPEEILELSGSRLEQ
RGS4 block – human RGS4 inhibition. P49798. HEK293 M3R/RGS4 inducible, Fluo-4 calcium flux; hits give high values; triggered by carbachol at its EC20. B-score at 10 µM. hit rate 0.45% among 310,000;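 active means B-score, a plate-corrected calcium signal, over three deviations above library mean, with baseline fluorescence within five deviations of library mean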;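 further: RGS4 expression induced by doxycycline in cells with stable M3 receptor; B-score is computed from the integrated fluorescence ratio over baseline after carbachol; higher B-score means a larger calcium signal and so more RGS4 inhibition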
Target sequence (P49798 whole entry, looked up): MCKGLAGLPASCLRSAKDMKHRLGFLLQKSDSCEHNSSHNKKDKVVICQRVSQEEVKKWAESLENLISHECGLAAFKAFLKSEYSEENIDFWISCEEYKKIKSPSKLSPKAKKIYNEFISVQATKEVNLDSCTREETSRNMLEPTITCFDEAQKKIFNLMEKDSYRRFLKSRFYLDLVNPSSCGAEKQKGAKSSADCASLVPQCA
RGS4 act – RGS4 potentiation or activation. hit rate 0.92% among 310,000. HEK293 M3R/inducible RGS4, carbachol calcium flux Fluo4; hits give low values. B-score at 10 µM. AID 463111;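 active means B-score of the integrated calcium signal more than 4 SD below the library mean, with starting fluorescence not abnormally high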;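 further: negative B-score means reduced calcium response which marks RGS4 activation or potentiation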
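Test system: HEK293 cells with stable M3R and inducible RGS4; also added: carbachol at ECmax as muscarinic agonist stimulus; schedule: dye loading 30 min 37 °C, buffer rest 30 min RT; technique: kinetic calcium fluorescence imaging with Fluo4-AM dye, 2 µM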
MrgX1 agonist – human MrgX1 receptor agonism, primary screen. Q96LB2. MrgX1-HEK293 cells, Fluo-4 calcium fluorescence, agonist mode; hits give high values. B-score at 10 µM. hit rate 0.44% among 310,000;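 active means calcium response B-score plate-corrected fluorescence ratio at least 3 library SD, with starting fluorescence B-score inside 5 SD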
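times = overnight plating, then 30 min 37 °C plus 30 min room-temperature dye loading | assay system = stable human MrgX1 HEK293 cell line | input = fifteen thousand cells per well | signal = kinetic calcium dye fluorescence, Fluo-4 NW | dosing = compound delivered in addition one of three | read-out = B-scored fluorescence response ratio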
MrgX1 allo act – allosterically activates human MrgX1 receptor signaling | Q96LB2 | MrgX1-HEK293, Fluo-4 calcium flux, FDSS; hits give high values | B-score at 10 µM | hit rate 0.63% among 310,000 | AID 588675;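 active means plate-corrected calcium response at least 3 library SD above typical, normal starting fluorescence, not activating the receptor alone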;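 further: compound read alongside a low EC10 to EC30 dose of BAM8-22 agonist; peak minus trough fluorescence over baseline measured at the second addition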
RGS4 act valid – RGS4 activation, validation assay | shares compounds with RGS4 act | AID 602282 | inhibition, % at 10 µM | hit rate 89% among 1,100 | HEK293 M3R/RGS4 inducible, carbachol calcium flux Fluo4;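 active means inhibition above 3 SD of the buffer control wells, cut at about 41% in these data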;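 further: signal is the integrated peak-minus-minimum Fluo4 fluorescence over baseline ratio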
RGS4 act ctr – activity in cells without induced RGS4 expression | shares compounds with RGS4 act | HEK293 M3R non-induced RGS4, Fluo4 calcium flux; after carbachol challenge at its EC90 | inhibition, % at 10 µM | hit rate 82% among 1,100 | AID 602283;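 active means inhibition exceeding 3 SD of buffer-only control wells, cut at about 26% in these data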;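 further: percent drop in integrated peak-minus-baseline over baseline Fluo4 ratio after carbachol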
Starred values were filed as active, the others as inactive. Only some compounds are listed: those with a hit (about 3.5% of all), similar ones and a draw of the others.

Screening CC1(C)CC(=O)C2=C(C1)OC(N)=C(C#N)C2c1cn(-c2ccccc2)nc1-c1ccccc1 (stereo not given) returned MrgX1 antagonist inactive, RGS4 block inactive, RGS4 act -11*, MrgX1 agonist inactive, MrgX1 allo act inactive, RGS4 act valid 0 and RGS4 act ctr 0.
`Cc1ccc(N2CCN(C(=O)c3cc(COc4c(C)cccc4C)on3)CC2)c(C)c1` gave MrgX1 antagonist inactive, RGS4 block inactive, RGS4 act -7.7*, MrgX1 agonist inactive, MrgX1 allo act inactive, RGS4 act valid 70* and RGS4 act ctr 32*.
For O=[N+]([O-])c1cccc(-c2csc(N/N=C/c3cccc(O)c3)n2)c1 the results were MrgX1 antagonist inactive, RGS4 block inactive, RGS4 act inactive, MrgX1 agonist inactive and MrgX1 allo act inactive.
COC(=O)c1ccccc1NC(=O)c1ccc(COc2cc(C)cc(C)c2)o1 was read as MrgX1 antagonist inactive, RGS4 block inactive, RGS4 act -8.1*, MrgX1 agonist inactive, MrgX1 allo act inactive, RGS4 act valid 46* and RGS4 act ctr 0.
CC1(C)CC(=O)C2=C(C1)OC(N)=C(C#N)C2c1ccccc1[N+](=O)[O-] (stereo not given) was read as MrgX1 antagonist inactive, RGS4 block inactive, RGS4 act -11*, MrgX1 agonist inactive, MrgX1 allo act inactive, RGS4 act valid 0 and RGS4 act ctr 0.
Screening CCN(CCCc1ccccc1)CCCc1ccccc1 returned MrgX1 antagonist inactive, RGS4 block inactive, RGS4 act inactive, MrgX1 agonist inactive and MrgX1 allo act inactive.
`COc1cccc(C2C3CN(C)CC=C3C(C#N)=C(N)C2(C#N)C#N)c1OC` (stereo not given) gave MrgX1 antagonist inactive, RGS4 block inactive, RGS4 act -8*, MrgX1 agonist inactive, MrgX1 allo act inactive, RGS4 act valid 54* and RGS4 act ctr 46*.
For CCN(CC)CCC#CC(O)(c1ccccc1)C1CCCCC1 (stereo not given) the results were MrgX1 antagonist inactive, RGS4 block inactive, RGS4 act -8.6*, MrgX1 agonist inactive, MrgX1 allo act inactive, RGS4 act valid 91* and RGS4 act ctr 93*.
CN(CC(=O)Nc1cccc(C#N)c1)Cc1ccc(Cl)cc1 was read as MrgX1 antagonist inactive, RGS4 block inactive, RGS4 act inactive, MrgX1 agonist inactive and MrgX1 allo act inactive.
COc1ccc(-c2cc(C(=O)N3CCN(c4cccc(C)c4C)CC3)c3ccccc3n2)cc1OC was read as MrgX1 antagonist inactive, RGS4 block inactive, RGS4 act -8.5*, MrgX1 agonist inactive, MrgX1 allo act inactive, RGS4 act valid 52* and RGS4 act ctr 0.
For O=C(O)Cc1cn(Cc2cccc(Cl)c2)c2ccccc12 the results were MrgX1 antagonist inactive, RGS4 block inactive, RGS4 act inactive, MrgX1 agonist inactive and MrgX1 allo act inactive.
Cc1ccc(O)c(NC(=O)c2cc(-c3cccs3)on2)c1 was read as MrgX1 antagonist inactive, RGS4 block inactive, RGS4 act inactive, MrgX1 agonist inactive and MrgX1 allo act inactive.
S=c1[nH]nc(-c2ccc(Br)cc2)n1Cc1ccco1 was read as MrgX1 antagonist inactive, RGS4 block inactive, RGS4 act -8*, MrgX1 agonist inactive, MrgX1 allo act inactive, RGS4 act valid 93* and RGS4 act ctr 78*.
`CC(C)(C)NC(=O)COC(=O)c1c2c(nc3ccccc13)CCC2` gave MrgX1 antagonist inactive, RGS4 block inactive, RGS4 act -9.6*, MrgX1 agonist inactive, MrgX1 allo act inactive, RGS4 act valid 44* and RGS4 act ctr 0.
For CC(=O)NC(c1cccc([N+](=O)[O-])c1)c1c(OC(C)=O)ccc2ccccc12 (stereo not given) the results were MrgX1 antagonist inactive, RGS4 block inactive, RGS4 act inactive, MrgX1 agonist inactive and MrgX1 allo act inactive.
COc1cccc(C(C)NC(=O)C2CCCC2)c1 (stereo not given) was read as MrgX1 antagonist inactive, RGS4 block inactive, RGS4 act inactive, MrgX1 agonist inactive and MrgX1 allo act inactive.
Screening O=C(Nc1ccccc1)Nc1cc(Cl)cc(Cl)c1 returned MrgX1 antagonist inactive, RGS4 block inactive, RGS4 act -8.3*, MrgX1 agonist inactive, MrgX1 allo act inactive, RGS4 act valid 62* and RGS4 act ctr 84*.
COC(=O)c1ccc(NC(=O)c2cccc(NC(=O)c3ccccc3)c2)cc1 was read as MrgX1 antagonist inactive, RGS4 block inactive, RGS4 act inactive, MrgX1 agonist inactive and MrgX1 allo act inactive.
For COc1ccc(OC)c(/C=C/c2nc3ccccc3[nH]c2=O)c1 the results were MrgX1 antagonist inactive, RGS4 block inactive, RGS4 act -7.7*, MrgX1 agonist inactive, MrgX1 allo act inactive, RGS4 act valid 60* and RGS4 act ctr 44*.
For COc1ccc(C2NC(=O)NC(c3ccccc3)=C2c2nc3ccccc3s2)cc1 (stereo not given) the results were MrgX1 antagonist inactive, RGS4 block inactive, RGS4 act inactive, MrgX1 agonist inactive and MrgX1 allo act inactive.
COCCOC(=O)c1c(C)oc2ccc(OC(=O)c3c(OC)cccc3OC)cc12 was read as MrgX1 antagonist inactive, RGS4 block inactive, RGS4 act -7.7*, MrgX1 agonist inactive, MrgX1 allo act inactive, RGS4 act valid 93* and RGS4 act ctr 57*.
For CC(=O)Nc1ccc(NC(=S)Nc2ccc(Br)cc2)cc1 the results were MrgX1 antagonist inactive, RGS4 block inactive, RGS4 act inactive, MrgX1 agonist inactive and MrgX1 allo act inactive.
Cc1cccc2c1Sc1ccc(Cl)cc1CC2N1CCNCC1 (stereo not given) was read as MrgX1 antagonist inactive, RGS4 block inactive, RGS4 act -7.6*, MrgX1 agonist inactive, MrgX1 allo act inactive, RGS4 act valid 93* and RGS4 act ctr 96*.
Cc1cccc(C(=O)OCC(=O)N2CCC(c3ccccc3)=N2)c1O was read as MrgX1 antagonist inactive, RGS4 block inactive, RGS4 act inactive, MrgX1 agonist inactive and MrgX1 allo act inactive.
`Cc1ccc(C2=NS(=O)(=O)N(C)C(C(=O)Nc3cc(C)n(CC(=O)N4CCC(C)CC4)n3)=C2)cc1` gave MrgX1 antagonist inactive, RGS4 block inactive, RGS4 act inactive, MrgX1 agonist inactive and MrgX1 allo act inactive.
`N=c1c2c(-c3ccccc3)c(-c3ccccc3)oc2ncn1CCN1CCOCC1` gave MrgX1 antagonist inactive, RGS4 block inactive, RGS4 act -9*, MrgX1 agonist inactive, MrgX1 allo act inactive, RGS4 act valid 58* and RGS4 act ctr 84*.
